Calls of active or inactive are those of the source. The calls are words filed in the database; no cut-off is given here.

For series [1], the target named is T1, Retinoic acid receptor RXR-alpha (Homo sapiens) (UniProt P19793).
T1 sequence (whole entry): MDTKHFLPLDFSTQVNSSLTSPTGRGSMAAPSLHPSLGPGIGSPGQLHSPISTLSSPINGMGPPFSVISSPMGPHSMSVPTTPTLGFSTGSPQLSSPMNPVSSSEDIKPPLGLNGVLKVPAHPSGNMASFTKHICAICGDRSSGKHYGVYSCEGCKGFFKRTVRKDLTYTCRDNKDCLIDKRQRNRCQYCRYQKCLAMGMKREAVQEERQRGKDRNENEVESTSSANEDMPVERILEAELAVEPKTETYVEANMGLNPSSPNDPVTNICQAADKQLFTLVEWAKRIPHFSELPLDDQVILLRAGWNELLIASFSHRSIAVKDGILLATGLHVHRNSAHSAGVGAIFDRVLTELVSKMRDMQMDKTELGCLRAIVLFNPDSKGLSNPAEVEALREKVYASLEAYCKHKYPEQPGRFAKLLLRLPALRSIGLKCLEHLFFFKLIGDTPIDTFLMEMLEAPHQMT
Nature of the series: Activation of RXRalpha (unknown origin) expressed in human HCT116 cells co-expressing beta-catenin and c-Cbl assessed as induction of beta-caten interaction with c-Cbl at 30 to 60 uM incubated for 15 hrs by mammalian two-hybrid assay. The series is classed as cell-based. The settings on record: HCT-116. The essentials: (§1)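 Mammalian two-hybrid: cells co-transfected by lipofection with pBIND-β-catenin/S33Y plus pACT-RXRα (RXRα–β-catenin) or pACT-c-Cbl (β-catenin–c-Cbl); 20 h after transfection, compound added for 15 h; cells lysed in passive lysis buffer, 4 °C, 1 h; firefly and Renilla luciferase read by dual-luciferase kit.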

Series [2] can be described thus: Toxicity in BALB/c mouse xenografted with human KM12C cells assessed as effect on biochemical parameter by measuring urea […] level at 100 mg/kg, ig dosed daily for 15 days by automatic chemistry analyzer based analysis (reference value: 8.21 +/- 0.26 mmol/L). The class given is organism-based. The settings on record: in vivo, po, 360 h.
Series [3] deals with T1, Retinoic acid receptor RXR-alpha (Homo sapiens). Briefly: Activation of RXRalpha in human KM12C cells assessed as reduction in Cdc2 protein expression at 25 to 50 uM incubated for 15 hrs by Western blot analysis. The class given is cell-based.
The next series deals with SW-620. Nature of the series: Inhibition of cell proliferation of human SW620 cells incubated for 15 hrs by MTT assay. The series is classed as functional, cell-based. The settings on record: SW-620, 15 h. The method, boiled down: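 Cells plated at 1×10⁴ per well, incubated overnight at 37 °C, then exposed to a concentration series for 15 h. MTT (5 mg/mL stock) added for 4 h at 37 °C. Formazan dissolved in DMSO and absorbance read at 570 nm. IC50 derived from the dose-response curve.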

Series [4] has as its target T1, Retinoic acid receptor RXR-alpha (Homo sapiens). Briefly: In-vivo activation of RXRalpha in BALB/c mouse xenografted with human KM12C cells assessed as reduction in Cdc2 protein expression at 100 mg/kg, ig dosed daily for 15 days by immunohistochemistry analysis. The class given is functional, organism-based. The essentials: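 KM12C cells (1×10^6 per mouse in 100 μL HBSS) injected subcutaneously into both flanks of nude mice; after seven days, randomized to three groups, dosed intragastrically once daily for 15 days with vehicle (CMC-Na) or 100 mg/kg compound; mice euthanized and tumors removed for analysis.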

Series [5] shares this target. Nature of the series: Activation of RXRalpha in human HCT116 cells assessed as […] crease in p21 (WAF1/CIP1) mRNA expression at 30 to 60 uM incubated for 15 hrs by real-time PCR analysis. The series is classed as cell-based. The settings on record: HCT-116. (Quantitative PCR measures a nucleic acid by following its amplification.)
Series [6] has the same target. Briefly: Activation of RXRalpha in human KM12C cells assessed as reduction in Cdc2 mRNA expression at 25 to 50 uM incubated for 15 hrs by real-time PCR analysis. The series is classed as cell-based.
For series [7] the target is unchanged. Nature of the series: Activation of RXRalpha in human SW620 cells assessed as reduction in c-Myc mRNA expression at 40 to 80 uM incubated for 15 hrs by real-time PCR analysis. The series is classed as cell-based. The settings on record: SW-620.
Series [8] concerns the target T2, Retinoic acid receptor RXR-alpha (Homo sapiens, UniProt P19793).
T2 sequence (P19793 whole entry): T1 sequence (whole entry)
Nature of the series: Binding affinity to His-tagged RXRalpha LBD (unknown origin) expressed in Escherichia coli strain BL21 (DE3) by fluorescence quenching analysis. The essentials: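 His-RXRα-LBD expressed from pET15b in E. coli BL21(DE3), induced with 0.1 mM IPTG at 16 °C for 16 h, purified on Ni-NTA. Protein held at 1 μM in PBS pH 7.4 and titrated with ligand (2–30 μM). Excitation 280 nm, emission scanned 290–600 nm, DMSO blank subtracted, each spectrum measured three times. Apparent Kd taken from the titration curve.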

For series [9], the target named is T1, Retinoic acid receptor RXR-alpha (Homo sapiens). Nature of the series: Activation of RXRalpha in human KM12C cells assessed as induction of beta-catenin protein degradation at 25 to 50 uM incubated for 15 hrs by Western blot analysis. The series is classed as cell-based. (In general: In western blotting, separated proteins are transferred to a membrane and probed.)

The subject of a further series is KM12C. Briefly: Activation of RXRalpha R371S mutant LBD (unknown origin) expressed in human KM12C cells at 50 uM incubated for 15 hrs by luciferase reporter gene assay. The class given is cell-based. The method, boiled down: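 KM12C cells co-transfected with pG5luc and pBIND-RXRα-LBD (wild type or mutants) using Lipofectamine 2000. Twenty hours after transfection, compound added at 50 μM for 15 h. Cells lysed in passive lysis buffer (4 °C, 1 h), then firefly and Renilla luciferase read by dual-luciferase assay. Basal level normalized to 1.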

Series [10] concerns the target T1, Retinoic acid receptor RXR-alpha (Homo sapiens). Nature of the series: In-vivo activation of RXRalpha in BALB/c mouse xenografted with human KM12C cells assessed as increase in p21 (WAF1/CIP1) mRNA expression at 100 mg/kg, ig dosed daily for 15 days by real-time PCR analysis. The class given is functional, organism-based. In general terms: Xenograft models place foreign cells or tissue in a host animal.

For series [11] the target is unchanged. Briefly: In-vivo activation of RXRalpha in BALB/c mouse xenografted with human KM12C cells assessed as increase in p21 (WAF1/CIP) protein expression at 100 mg/kg, ig dosed daily for 15 days by Western blot analysis. The class given is functional, organism-based.
A short description of series [12]: Toxicity in BALB/c mouse xenografted with human KM12C cells assessed as effect on biochemical parameter by measuring IBIL level at 100 mg/kg, ig dosed daily for 15 days by automatic chemistry analyzer based analysis (reference value: 0.55 +/- 0.096 umol/L). The series is classed as organism-based. The settings on record: in vivo, po, 360 h.
The target of series [13] is T1, Retinoic acid receptor RXR-alpha (Homo sapiens). Briefly: Activation of RXRalpha in human HCT116 cells assessed as increase in p21 (WAF1/CIP1) protein expression at 30 to 60 uM incubated for 15 hrs by Western blot analysis. The class given is cell-based. The settings on record: HCT-116.
Series [14] shares this target. Briefly: Activation of RXRalpha (unknown origin) expressed in human KM12C cells co-expressing beta-catenin and c-Cbl assessed as induction of beta-caten interaction with c-Cbl at 25 to 50 uM incubated for 15 hrs by mammalian two-hybrid assay. The class given is cell-based. The method, boiled down:
as §1

Series [15] shares this target. Nature of the series: Activation of RXRalpha in human KM12C cells assessed as […] crease in p21 (WAF1/CIP1) mRNA expression at 25 to 50 uM incubated for 15 hrs by real-time PCR analysis. The class given is cell-based.
Series [16] is described as follows: Tmax in Sprague-Dawley rat at 100 mg/kg, ig measured after 0.083 to 36 hrs by LC-MS/MS analysis. The class given is ADME, organism-based. The settings on record: in vivo, po. The essentials: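 SD rats (200 ± 20 g) randomized to three groups; single intragastric dose of 100 mg/kg or vehicle (0.5% CMC-Na). Tail-vein blood (0.5 mL) drawn at 0.083, 0.25, 0.5, 1, 2, 4, 8, 12, 24 and 36 h. Plasma separated by centrifugation at 2000 rpm for 10 min, frozen at -80 °C, then quantified by LC-MS/MS.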

In the case of `COc1ccc2cc3[n+](cc2c1OC)CCc1cc2c(cc1-3)OCO2.[Cl-]` [BERBERINE CHLORIDE], the result in [1], in series [3], in [4], in [5], in [6] and in series [7] was Active. The result in series [9], in [10], in series [11], in series [13], in series [14] and in [15] was Active. Also, the Activity in series [2] is 8.08 mmol/L; in series [12], 0.4 µmol/L. Further, in the series with SW-620, the IC50 (commonly the concentration that gives 50% inhibition) is 126 µM. Also, in series [8], the Kd – broadly, the constant that tells how readily two partners part at equilibrium – is 24.8 µM. Besides, the outcome with KM12C was inactive. In [16], the Tmax – broadly, the time at which the peak concentration occurs – stood at 2 h.
Consider `COc1ccc2c(c1)CC[n+]1cc3c(OC)cccc3cc1-2.[Cl-]`, for which the outcome in series [1], in series [3], in [4], in series [5], in series [6] and in [7] was Active. The result in series [9], in series [10], in series [11], in series [13], in series [14] and in series [15] was Active. The figures for the Activity in series [2] and in [12] were 8.39 mmol/L and 0.52 µmol/L, respectively. The molecule further displayed an IC50 in the series with SW-620 of 36.2 µM. The molecule also yielded a Kd in [8] of 18.9 µM. Besides, the outcome in the series with KM12C was inactive. In addition, the Tmax in series [16] was found to be 2 h.

The values are drawn from ChEMBL document CHEMBL4613270, “Structure-Activity Relationship Study Enables the Discovery of a Novel Berberine Analogue as the RXRα Activator to Inhibit Colon Cancer” (J Med Chem, 2020).
